Experimental findings from ChEMBL document CHEMBL1145772, “Antiinflammatory, gastrosparing, and antiplatelet properties of new NO-donor esters of aspirin” (J Med Chem, 2003) are described below.

A short description of data set [1]: Percent unaltered compound in human serum after 1 min of incubation. Type of data set: ADME. The settings on record: read-out: Unaltered compound. A digest of the protocol: (§1)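 Compound is incubated in human serum at 37 °C for 1 min or 1 h. Samples are then deproteinized with acetonitrile containing 0.1% TFA and centrifuged at 9600g for 10 min. The remaining intact compound is quantified by reversed-phase HPLC on an RP-18 column at 40 °C, using a 25–80% acetonitrile/0.1% TFA gradient, with UV detection at 224 nm.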

The species named for data set [2] is Homo sapiens. Description: Inhibition of collagen-induced human platelet rich plasma aggregation at 50 uM concentration. It counts as functional. In a few lines: (§2)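 Human platelet-rich plasma is prepared from citrated venous blood of drug-free healthy volunteers (at least 2 weeks) by spinning at 200g for 20 min. Compound is added 10 min before the agonist, either ADP or collagen at […]. Light-transmission aggregation is recorded under stirring at 1000 rpm, 37 °C, for 5 min. Inhibition is expressed relative to vehicle (<0.5% DMSO) controls. The top concentration is 50 µM. pIC50 is fitted by nonlinear regression when inhibition exceeds 50%.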

A short description of data set [3]: NO release in the presence of 1:5 molar excess of L-cysteine, value expressed as % mol/mol of NO2-. A digest of the protocol:
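Compound is dissolved in pH 7.4 buffered water/methanol and incubated for 1 h at 37 °C with a 1:5 molar excess of L-cysteine (5 × 10^-4 M). Griess reagent is added, and absorbance at 540 nm is read after 10 min at room temperature. Nitrite is reported as % mol/mol, mean ± SEM.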

For data set [4], the species on record is Homo sapiens. Kind of data set: Inhibition of ADP-induced human platelet rich plasma aggregation at 50 uM concentration. Type of data set: functional. A digest of the protocol:
as §2

Data set [5] in a line: Percent unaltered compound in human serum after 1 hr of incubation. Type of data set: ADME. The settings on record: read-out: Unaltered compound. A digest of the protocol:
as §1

The species named for data set [6] is Homo sapiens. Kind of data set: Inhibition of collagen-induced human platelet rich plasma aggregation at 50 uM concentration in presence of 40 uM HbO2. It counts as functional. In a few lines: (§3)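 Aggregation of human PRP is triggered by ADP or by collagen at […], and read by light transmission (stirring, 37 °C, 5 min). Compound is given 10 min before the agonist. The NO scavenger oxyhaemoglobin or the sGC inhibitor ODQ (100 µM) is included to probe NO/sGC involvement. The value is % inhibition versus vehicle control at the top tested concentration of 50 µM.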

The species named for data set [7] is Homo sapiens. Description: Inhibition of ADP-induced human platelet rich plasma aggregation at 50 uM concentration in presence of 40 uM HbO2. Type of data set: functional. A digest of the protocol:
as §3

For data set [8], the species on record is Homo sapiens. Kind of data set: Inhibition of ADP-induced human platelet rich plasma aggregation at 50 uM concentration in presence of 100 uM ODQ. It counts as functional. In a few lines: as §3
The species entered for data set [9] is Homo sapiens. Kind of data set: Inhibition of collagen-induced human platelet rich plasma aggregation at 50 uM concentration in presence of 100 uM ODQ. Type of data set: functional. In a few lines: as §3
For data set [10], the species on record is Homo sapiens. Kind of data set: Inhibition of collagen-induced human platelet rich plasma aggregation. Type of data set: functional. In a few lines: as §2

What is called inhibition is the drop in the measured response relative to a control, in per cent. The Inhibition is the relative decrease from the control value, in per cent.

Turning to `CC(=O)Oc1ccccc1C(=O)OCCCO[N+](=O)[O-]`, the remaining at 1 min in [1] was determined as 0%. For the same molecule, the inhibition at 50 µM was 12.3% in the data set filed under Homo sapiens [2] and 18.3% in the data set filed under Homo sapiens [4]. For the same molecule, the NO release in data set [3] worked out at 0.18. Also, the remaining at 1 h in data set [5] came to 0%.

In the case of `CC(=O)Oc1ccccc1C(=O)OCc1nonc1C(N)=O`, the remaining at 1 min in [1] was found to be 0%. For the same molecule, the inhibition at 50 µM in the data set filed under Homo sapiens [2] is 16.7%; in the data set listed under Homo sapiens [4] it was 7.6%. Also, in data set [5], the remaining at 1 h amounted to 0%.

Regarding `CCCOC(=O)c1ccccc1OC(C)=O`, in [1], the remaining at 1 min is 0%. Moreover, the inhibition at 50 µM in the data set listed under Homo sapiens [2] is 14.4%; in the data set listed under Homo sapiens [4], 18.1%. Besides, the remaining at 1 h in data set [5] was 0%.

In the case of `CC(=O)Oc1ccccc1C(=O)OCCCOc1no[n+]([O-])c1S(=O)(=O)c1ccccc1`, the remaining at 1 min in data set [1] is 43.7%. For the same molecule, the NO release in [3] was 37.1. The remaining at 1 h in [5] amounted to 9.3%.

On to `CC(=O)Oc1ccccc1C(=O)OCCCOc1nonc1-c1ccccc1`, for which the remaining at 1 min in [1] was 39.3%. The inhibition at 50 µM is 0.7% in the data set listed under Homo sapiens [2] and 16.9% in the data set filed under Homo sapiens [4]. For the same molecule, the remaining at 1 h in [5] stood at 3.9%.

For the molecule `CC(=O)Oc1ccccc1C(=O)OCCCOc1nonc1S(=O)(=O)c1ccccc1`, the remaining at 1 min in data set [1] was found to be 47.6%. Moreover, the inhibition at 50 µM worked out at 14.8% in the data set filed under Homo sapiens [2] and 3.3% in the data set filed under Homo sapiens [4]. In addition, the remaining at 1 h in data set [5] is 8.1%.

As for `CC(=O)Oc1ccccc1C(=O)OCc1nonc1C`, the remaining at 1 min in data set [1] was found to be 0%. Moreover, the inhibition at 50 µM in the data set filed under Homo sapiens [2] was 1.5%; in the data set listed under Homo sapiens [4], 23.2%. The remaining at 1 h in [5] is 0%.

Regarding `CC(=O)Oc1ccccc1C(=O)OCc1no[n+]([O-])c1C(N)=O`, the Inhibition in the data set filed under Homo sapiens [6] is reported as 14.4%; in the data set listed under Homo sapiens [7], 28.6%; in the data set filed under Homo sapiens [8], 22.6%; in the data set filed under Homo sapiens [9] it was 18.5%. Besides, in data set [1], the remaining at 1 min is 0%. The NO release in [3] amounted to 3.8. In data set [5], the remaining at 1 h is 0%.

For the molecule `CC(=O)Oc1ccccc1C(=O)OCc1nonc1C#N`, in data set [1], the remaining at 1 min was 0%. Further, the values for the inhibition at 50 µM in the data set listed under Homo sapiens [2] and in the data set filed under Homo sapiens [4] were 27.9% and 14.8%, respectively. Moreover, in data set [5], the remaining at 1 h was 0%.

Turning to `CC(=O)Oc1ccccc1C(=O)OCc1no[n+]([O-])c1C#N`, the remaining at 1 min in data set [1] amounted to 0%. Besides, the NO release in [3] came to 32.3. In [5], the remaining at 1 h was found to be 0%.

As for `CC(=O)Oc1ccccc1C(=O)OCc1no[n+]([O-])c1C`, in data set [1], the remaining at 1 min amounted to 2.5%. Moreover, the NO release in [3] amounted to 0. Testing at 50 µM in the data set filed under Homo sapiens [4] gave an inhibition of 17.8%. The Inhibition in the data set filed under Homo sapiens [10] was found to be 18.6%. Moreover, in data set [5], the remaining at 1 h is 0%.

Regarding `CC(=O)Oc1ccccc1C(=O)OCCCOc1no[n+]([O-])c1-c1ccccc1`, the remaining at 1 min in data set [1] was 38.8%. For the same molecule, the NO release in [3] was determined as 0.35. In data set [5], the remaining at 1 h is 3.8%.
